Reference: ChEMBL document CHEMBL1123730, “Synthesis and pharmacological evaluation of a new class of 2-(2-aminothiazol-4-yl)-2-hydrazonoacetamido cephalosporins” (J Med Chem, 1987)
In brackets after ≈: the same amount, converted by molar mass.

Columns and labels:
[1] = test system: Alcaligenes; assay: Geometrical average of minimum inhibitory concentration was determined in isosensitest broth against Alcaligenes; type: functional
[2] = test system: Serratia; assay: Geometrical average of minimum inhibitory concentration was determined in isosensitest broth against Serratia; type: functional
[3] = Half-life administered, intramuscularly; type: ADME; conditions: im
Summary of the method: (§1)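 Wistar rats (200-250 g, groups of five) given 50 mg/kg in sterile water iv or im; killed at 5-360 min, serum separated. Levels by agar diffusion bioassay, E. coli ATCC 10536 test organism, 37 °C 18 h, standards in serum (detection limit 1 μg/mL); elimination half-life derived from serum time course.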

[4] = test system: Streptococcus; assay: Geometrical average of minimum inhibitory concentration was determined in isosensitest broth against Streptococcus; type: functional
[5] = Serum level was determined at 15 min after an intravenous administration of 50 mg/kg in rats; type: ADME, organism-based; set-up: dose 50 mg/kg, route intravenous; conditions: rat, read-out: Serum level
Summary of the method: (§2)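 Dose 50 mg/kg in sterile water, iv or im, to Wistar rats 200-250 g, five per time point; killed at set intervals, blood centrifuged for serum. Antibiotic measured by agar diffusion on Nutrient Agar with E. coli ATCC 10536 (37 °C, 18 h), standards diluted in serum; detection limit 1 μg/mL. Mean ± SEM of five rats.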

[6] = Distribution (50 mg/kg) was determined in kidney 15 min after intramuscular administration; type: ADME, organism-based; conditions: im, read-out: Tissue distribution
Summary of the method: (§3)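 Wistar rats (200-250 g, groups of five) given 50 mg/kg in sterile water iv or im; killed at set times, lung, liver and kidney homogenized in 0.1 M pH 7.3 phosphate buffer (tissue:buffer 1:5). Drug assayed by agar diffusion on Nutrient Agar with E. coli ATCC 10536 (37 °C, 18 h); standards in phosphate buffer; detection limit 0.5 μg/mL; mean ± SEM.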

[7] = Distribution (50 mg/kg) was determined in liver 15 min after intravenous administration; type: ADME, organism-based; conditions: read-out: Tissue distribution; summary of the method: as §3
[8] = Distribution (50 mg/kg) was determined in lung 60 min after intramuscular administration; type: ADME, organism-based; conditions: im, read-out: Tissue distribution; summary of the method: as §3
[9] = test system: Escherichia coli; assay: In vivo protective dose was determined in infected swiss mice (120/strain) infected ip with Escherichia coli ISM with an inoculum size-0.5 mL of 10 E6 CFU/mL of suspension. Activity in range of 0.90-2.34; type: functional
[10] = test system: Streptococcus; assay: Geometrical average of minimum bactericidal concentration was determined in isosensitest broth against Streptococcus; type: functional
[11] = test system: Pseudomonas; assay: Geometrical average of minimum bactericidal concentration was determined in isosensitest broth against Pseudomonas; type: functional
[12] = test system: Proteus; assay: Geometrical average of minimum bactericidal concentration was determined in isosensitest broth against Proteus; type: functional, Proteus sp.
[13] = test system: Staphylococcus; assay: Geometrical average of minimum bactericidal concentration was determined in isosensitest broth against Staphylococcus (10); type: functional
[14] = test system: Proteus; assay: Geometrical average of minimum inhibitory concentration was determined in isosensitest broth against Proteus; type: functional, Proteus sp.
[15] = test system: Neisseria perflava; assay: Geometrical average of minimum bactericidal concentration was determined in isosensitest broth against Neisseria perfl (1); type: functional
[16] = Half-life administered, intravenously; type: ADME, organism-based; conditions: in vivo, iv; summary of the method: as §1
[17] = test system: Klebsiella; assay: Geometrical average of minimum bactericidal concentration was determined in isosensitest broth against Klebsiella; type: functional
[18] = Serum level was determined at 5 min after an intravenous administration of 50 mg/kg in rats; type: ADME, organism-based; set-up: dose 50 mg/kg, route intravenous; conditions: rat, read-out: Serum level; summary of the method: as §2
[19] = test system: Escherichia coli; assay: Minimum inhibitory concentration against Escherichia coli ISM strain; type: functional
[20] = Distribution (50 mg/kg) was determined in lung 30 min after intramuscular administration; type: ADME, organism-based; conditions: im, read-out: Tissue distribution; summary of the method: as §3
[21] = test system: Salmonella; assay: Geometrical average of minimum inhibitory concentration was determined in isosensitest broth against Salmonella; type: functional
[22] = Geometrical average of minimum inhibitory concentration was determined in isosensitest broth against gram-negative strains.; type: functional
[23] = test system: Salmonella typhimurium; assay: In vivo protective dose was determined in infected swiss mice (120/strain) infected ip with Salmonella Typhimurium T.O. with an inoculum size-0.5 mL of 10 E6 CFU/mL of suspension. Activity in range of 5.47-15.81; type: functional, Salmonella enterica subsp. enterica serovar Typhimurium; conditions: Salmonella enterica
[24] = Distribution (50 mg/kg) was determined in kidney 120 min after intramuscular administration; type: ADME, organism-based; conditions: im, read-out: Tissue distribution; summary of the method: as §3
[25] = Distribution (50 mg/kg) was determined in liver 120 min after intramuscular administration; type: ADME, organism-based; conditions: im, read-out: Tissue distribution; summary of the method: as §3
[26] = Distribution (50 mg/kg) was determined in kidney 5 min after intramuscular administration; type: ADME, organism-based; conditions: im, read-out: Tissue distribution; summary of the method: as §3

SMILES: Cn1nnnc1SCC1=C(C(=O)O)N2C(=O)[C@@H](NC(=O)/C(=N/N)c3csc(N)n3)[C@H]2SC1
- MIC [1]: 8.83 µg/mL (≈ 17.8 µM)
- MIC [2]: 1.75 µg/mL (≈ 3.52 µM)
- half-life [3]: 69 min
- MIC [4]: 25 µg/mL (≈ 50.3 µM)
- concentration at 0.25 h [5]: 137 µg/mL
- concentration at 0.25 h [6]: 25100 ng/g
- concentration at 0.25 h [7]: 25800 ng/g
- concentration at 1 h [8]: 7660 ng/g
- ED50 [9]: 1.45 mg/kg
- MBC [10]: 70.7 µg/mL (≈ 142 µM)
- MBC [11]: > 100 µg/mL
- MBC [12]: 2.45 µg/mL (≈ 4.93 µM)
- MBC [13]: 11.3 µg/mL (≈ 22.7 µM)
- MIC [14]: 1.08 µg/mL (≈ 2.17 µM)
- MBC [15]: < 0.09 µg/mL
- half-life [16]: 45 min
- MBC [17]: 2.78 µg/mL (≈ 5.6 µM)
- concentration at 5 min [18]: 231 µg/mL
- MIC [19]: 1.1 µg/mL (≈ 2.22 µM)
- concentration at 0.5 h [20]: 12200 ng/g
- MIC [21]: 0.86 µg/mL (≈ 1.73 µM)
- MIC [22]: 1.74 µg/mL (≈ 3.5 µM)
- ED50 [23]: 9.3 mg/kg
- concentration at 2 h [24]: 10200 ng/g
- concentration at 2 h [25]: 5270 ng/g
- concentration at 5 min [26]: 6420 ng/g
